Data reported in article PMC3747510 (Scientific Reports, 2013).
Converted amounts (≈) assume the structure as drawn. Read-outs that look alike come from different tables or passages of the source.

Experiments:
[1] = molecular target: T1, Human mitochondrial LeuRS (Homo sapiens, UniProt Q15031); assay: Aminoacylation inhibition; assay type: biochemical
T1 sequence (Q15031 1-903): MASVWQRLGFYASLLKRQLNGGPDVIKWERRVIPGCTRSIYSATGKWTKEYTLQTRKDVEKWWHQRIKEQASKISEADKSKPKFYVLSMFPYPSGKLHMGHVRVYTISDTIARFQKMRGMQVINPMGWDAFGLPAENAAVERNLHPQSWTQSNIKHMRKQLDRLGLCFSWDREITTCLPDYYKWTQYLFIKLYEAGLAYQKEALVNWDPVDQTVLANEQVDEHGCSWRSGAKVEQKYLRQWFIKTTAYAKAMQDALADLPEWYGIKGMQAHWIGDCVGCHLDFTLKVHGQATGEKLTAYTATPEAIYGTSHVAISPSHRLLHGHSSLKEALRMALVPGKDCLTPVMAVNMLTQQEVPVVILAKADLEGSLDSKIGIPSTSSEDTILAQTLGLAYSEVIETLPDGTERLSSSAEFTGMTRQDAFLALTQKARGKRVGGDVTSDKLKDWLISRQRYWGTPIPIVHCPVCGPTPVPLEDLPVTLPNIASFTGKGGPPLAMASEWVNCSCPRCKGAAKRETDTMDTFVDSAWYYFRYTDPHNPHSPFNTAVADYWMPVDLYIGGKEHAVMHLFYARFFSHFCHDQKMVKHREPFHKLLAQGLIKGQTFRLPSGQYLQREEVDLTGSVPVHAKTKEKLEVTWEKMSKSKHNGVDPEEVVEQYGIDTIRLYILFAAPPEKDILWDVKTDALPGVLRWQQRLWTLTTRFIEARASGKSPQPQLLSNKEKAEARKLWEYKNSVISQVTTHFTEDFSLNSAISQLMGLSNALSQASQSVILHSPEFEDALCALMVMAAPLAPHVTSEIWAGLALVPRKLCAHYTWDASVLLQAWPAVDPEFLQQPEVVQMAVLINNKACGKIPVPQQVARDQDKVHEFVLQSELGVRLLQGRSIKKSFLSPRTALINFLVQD
Method in brief: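 Human cytosolic or mitochondrial LeuRS, expressed in E. coli. Aminoacylation run at 30°C. At least six test-compound concentrations were tested, with enzyme amount set to form 10 pmol Leu-tRNALeu in 5 min. IC50 was taken from a fitted dose-response curve, as the mean of at least two independent experiments.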

SpLeuRS [2] = molecular target: T2, SpLeuRS (Streptococcus pneumoniae serotype 4, UniProt Q97SS0); assay: Inhibitory kinetics of SpLeuRS aminoacylation; assay type: biochemical; details: for Ki: 2 nM SpLeuRS
T2 sequence (Q97SS0 1-833): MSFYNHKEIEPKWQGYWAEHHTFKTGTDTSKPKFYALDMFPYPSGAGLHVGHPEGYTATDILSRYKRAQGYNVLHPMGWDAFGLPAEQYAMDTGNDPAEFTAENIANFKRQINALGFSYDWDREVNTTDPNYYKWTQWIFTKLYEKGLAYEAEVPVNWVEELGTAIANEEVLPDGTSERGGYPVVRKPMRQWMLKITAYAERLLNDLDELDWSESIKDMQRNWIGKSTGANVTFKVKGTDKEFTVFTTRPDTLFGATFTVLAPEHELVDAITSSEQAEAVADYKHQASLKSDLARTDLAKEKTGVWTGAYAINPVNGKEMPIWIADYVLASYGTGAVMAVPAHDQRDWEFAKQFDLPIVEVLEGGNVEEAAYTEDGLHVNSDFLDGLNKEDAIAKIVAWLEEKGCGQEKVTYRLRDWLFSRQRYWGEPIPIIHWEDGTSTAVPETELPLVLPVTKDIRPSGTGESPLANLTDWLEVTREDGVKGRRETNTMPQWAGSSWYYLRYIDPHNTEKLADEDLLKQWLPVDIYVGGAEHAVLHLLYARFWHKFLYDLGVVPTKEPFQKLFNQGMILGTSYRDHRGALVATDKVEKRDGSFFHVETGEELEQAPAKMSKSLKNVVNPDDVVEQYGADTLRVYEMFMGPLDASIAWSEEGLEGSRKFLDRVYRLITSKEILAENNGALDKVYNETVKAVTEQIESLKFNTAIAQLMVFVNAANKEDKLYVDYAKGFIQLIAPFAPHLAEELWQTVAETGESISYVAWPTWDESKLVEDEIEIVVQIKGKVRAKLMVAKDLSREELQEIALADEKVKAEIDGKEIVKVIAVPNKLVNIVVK
Method in brief: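 Test compound at 0, 2 or 8 μM. Substrate-velocity data were linearized by reciprocal fitting into Lineweaver-Burk plots to derive kinetic constants and inhibition mode.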

S. pneumoniae = assay: Broth microdilution MIC, S. pneumoniae; assay type: cell-based; details: Streptococcus pneumoniae, 24 h, read-out: MIC, Bacteria, S. pneumoniae
Method in brief: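 S. pneumoniae clinical isolate, from paediatric community-acquired pneumonia. CLSI M7-A7 broth microdilution in Mueller Hinton broth with 2.5% lysed sheep blood, inoculum about 2 × 10^8 CFU/mL. Serial test-compound dilutions, 37°C for 24 h. MIC was the lowest concentration suppressing visible growth.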

[3] = system: E. coli strains containing pET30a-eclrs; assay: MIC upon overexpression of EcLeuRS; assay type: cell-based, Escherichia coli; details: induced by IPTG
Method in brief: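 E. coli transformants carrying pET30a-eclrs, with the empty pET30a vector strain as control. Both were induced with 10 μM IPTG and tested by broth microdilution in Mueller Hinton broth (37°C, 24 h). MICs were read as the lowest concentration without visible growth and compared between the two strains.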

E. coli = assay: Broth microdilution MIC, E. coli; assay type: cell-based; details: Escherichia coli
Method in brief: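 Broth microdilution per CLSI M7-A7 in Mueller Hinton broth. About […] E. coli was exposed to serial test-compound dilutions for 24 h at 37°C. MIC was the lowest concentration suppressing visible growth. Ampicillin was used to monitor susceptibility.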

SpLeuRS [4] = molecular target: T2, SpLeuRS; assay: Post-transfer editing; assay type: biochemical; details: 5 or 50 μM ZCL039, 1 μM [3H]Met-SptRNALeu
Method in brief: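 Enzyme and test compound were preincubated 20 min. Substrate was mischarged with the EcLeuRS-D345A editing mutant (30 min, 37°C), then acid-phenol extracted. Controls: DMSO, and no-enzyme spontaneous hydrolysis. Means of three experiments.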

## OB1OCc2ccc(C(O)c3ccccc3)cc21 (stereo not shown) [ZCL039, [6-(1-phenyl-1-hydroxylmethyl)]-1,3-dihydro-1-hydroxy-2,1-benzoxaborole]
[1]
  IC50: > 250000 nM
SpLeuRS [2]; +2 μM ZCL039
  kcat of SpLeuRS, substrate ATP: 6.35 ± 0.65 s⁻¹
  kcat of SpLeuRS, substrate Leu: 6.44 ± 0.55 s⁻¹
  kcat of SpLeuRS, substrate SptRNALeu: 6.62 ± 0.48 s⁻¹
SpLeuRS [2]; +8 μM ZCL039
  kcat of SpLeuRS, substrate ATP: 2.80 ± 0.32 s⁻¹
  kcat of SpLeuRS, substrate Leu: 2.61 ± 0.16 s⁻¹
  kcat of SpLeuRS, substrate SptRNALeu: 2.89 ± 0.24 s⁻¹
SpLeuRS [2]; substrate ATP
  Ki: 2630 ± 260 nM
SpLeuRS [2]; substrate Leu
  Ki: 2650 ± 220 nM
SpLeuRS [2]; Km unaffected, maximum rates decreased
  Mode of inhibition with respect to ATP and Leu: noncompetitive
SpLeuRS [2]; apparent Km and rate both reduced
  Mode of inhibition with regard to tRNALeu: uncompetitive
S. pneumoniae
  MIC: 5 µg/mL (≈ 20.8 µM)
[3]
  Increase in the MIC, pET30a-eclrs vs pET30a: over 4 fold
E. coli; 24 h, read-out: MIC, Bacteria, E. coli
  MIC: 60 µg/mL (≈ 250 µM)
E. coli; read-out: MIC, E. coli strains containing pET30a
  MIC: 60 µg/mL (≈ 250 µM)
SpLeuRS [4]
  Effect on hydrolysis of mischarged Met-SptRNALeu (editing): severely block
